Converted amounts (≈) assume the structure as drawn.

Assay [1] has as its system Escherichia coli. Description: Inhibition of Escherichia coli M15 DXR at 100 uM.
Assay [2] is described as follows: Inhibition of Escherichia coli M15 DXR.
Assay [3] has as its system Escherichia coli. Description: Antibacterial activity against Escherichia coli B/r after 24 hrs by NCCLS method. In kind it is functional. The method, boiled down: (§1)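 MIC taken as the lowest agent concentration preventing visible bacterial growth after 24 h incubation at 37 °C.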
For assay [4], the system named is Pseudomonas aeruginosa. The experiment in a line: Antibacterial activity against Pseudomonas aeruginosa H45006 after 24 hrs by NCCLS method. It is filed as functional. The following applies: H45006, 24 h. The method, boiled down: as §1
The subject of assay [5] is Bacillus anthracis. Description: Antibacterial activity against Bacillus anthracis Sterne after 24 hrs by NCCLS method. In kind it is functional.
Assay [6] concerns Micrococcus luteus. The experiment in a line: Antibacterial activity against Micrococcus luteus WT after 24 hrs by NCCLS method. In kind it is functional. The method in brief:
as §1

The nature of assay [7]: Cytotoxicity against human BEAS2B cells after 24 hrs by MTS assay. In kind it is cell-based. The following applies: BEAS-2B.
A short description of assay [8]: Cytotoxicity against human WI38 cells after 24 hrs by MTS assay. The following applies: WI-38, 24 h. It is filed as cell-based. (In general: Tetrazolium dyes change colour on reduction, which living cells bring about.)

For the compound `O=c1ccn(O)c(=O)n1Cc1ccccc1`, the inhibition in assay [1] turned out to be 0%.
In assay [1], `O=c1n(O)ccn1Cc1ccccc1` displayed an inhibition of 19%.
Still for that read-out and setting: the same measure for `O=C(Cc1ccccc1)NO`: 26%; for `O=C(O)c1cc(-c2ccccc2)ccc1O`: 0%.
Consider `O=CN(O)CCCP(=O)(O)O` [FOSMIDOMYCIN], for which, in assay [2], the 50% inhibitory concentration (IC50) amounted to 0.08 µM. Also, the minimal inhibitory concentration (MIC) in assay [3] was 10 µM (≈ 1.83 µg/mL); in assay [4], 20 µM (≈ 3.66 µg/mL); in assay [5], 100 µM (≈ 18.3 µg/mL); in assay [6], more than 1000 µM.
`[O-][n+]1cccc(-c2ccccc2)c1` yielded an inhibition in assay [1] of 0%.
For `Oc1ccc(-c2ccccc2)cc1O`, the minimum inhibitory concentration (MIC) in assay [3] amounted to 500 µM (≈ 93.1 µg/mL); in assay [4], 200 µM (≈ 37.2 µg/mL); in assay [5], 200 µM (≈ 37.2 µg/mL); in assay [6], 200 µM (≈ 37.2 µg/mL).
The compound `Nc1cc(-c2ccccc2)ccc1O` returned an inhibition in assay [1] of 0%.
For `O=P(O)(O)CCc1ccc(O)c(O)c1`, the minimum inhibitory concentration (MIC) was more than 1000 µM in assay [3], 1000 µM (≈ 218 µg/mL) in assay [4], 1000 µM (≈ 218 µg/mL) in assay [5] and more than 1000 µM in assay [6].
The compound `Oc1ccc(Cc2ccccc2)cc1O` registered an IC50 in assay [2] of 22.4 µM. Also, the MIC in assay [3] turned out to be 1000 µM (≈ 200 µg/mL); in assay [4], 200 µM (≈ 40 µg/mL); in assay [5] it was 200 µM (≈ 40 µg/mL); in assay [6] it was 200 µM (≈ 40 µg/mL).
For the compound `CC1(C)S[C@@H]2[C@H](NC(=O)[C@H](N)c3ccccc3)C(=O)N2[C@H]1C(=O)O` [AMPICILLIN], the MIC in assay [3] turned out to be 5 µM (≈ 1.75 µg/mL); in assay [4], 500 µM (≈ 175 µg/mL); in assay [5], 0.1 µM (≈ 0.0349 µg/mL); in assay [6], 1 µM (≈ 0.349 µg/mL).
In assay [1], `O=c1cc(Cc2ccccc2)[nH]cc1O` returned an inhibition of 0%.
In the case of `O=c1ccc(-c2ccccc2)cn1O` [1-HYDROXY-5-PHENYLPYRIDIN-2(1H)-ONE], the results for the IC50 in assay [2], in assay [7] and in assay [8] were 1.4 µM, more than 300 µM and more than 300 µM, respectively. The MIC in assay [3] is 100 µM (≈ 18.7 µg/mL); in assay [4] it was 50 µM (≈ 9.36 µg/mL); in assay [5], 20 µM (≈ 3.74 µg/mL); in assay [6] it was 100 µM (≈ 18.7 µg/mL).
The compound `O=c1cc(Cc2ccccc2)occ1O` displayed an inhibition in assay [1] of 0%.
`O=C(O)CCc1ccc(O)c(O)c1` yielded an inhibition in assay [1] of 26.2%.
Consider `Oc1ccc(-c2ccccc2)cn1`, for which the half-inhibitory concentration (IC50) in assay [2] was 75 µM. In other words, the double-digit micromolar range.
`Oc1cnc(Cc2ccccc2)nc1O` yielded an inhibition in assay [1] of 30%.
Turning to `NC[C@H]1O[C@H](O[C@H]2[C@H](O)[C@@H](O[C@H]3O[C@H](CO)[C@@H](O)[C@H](N)[C@H]3O)[C@H](N)C[C@@H]2N)[C@H](O)[C@@H](O)[C@@H]1O` [KANAMYCIN], the MIC worked out at 10 µM (≈ 4.85 µg/mL) in assay [3], 200 µM (≈ 96.9 µg/mL) in assay [4], 5 µM (≈ 2.42 µg/mL) in assay [5] and 20 µM (≈ 9.69 µg/mL) in assay [6].

The term inhibition denotes the percentage by which the read-out fell short of the control. Read a high inhibition as a response far below the control. For orientation: IC50 means the midpoint of a concentration-inhibition curve. A low value points to greater potency. In general, MIC refers to the smallest concentration in the dilution series that meets the test's criterion for growth inhibition.

Values taken from ChEMBL document CHEMBL1154689, “Coordination chemistry based approach to lipophilic inhibitors of 1-deoxy-D-xylulose-5-phosphate reductoisomerase” (J Med Chem, 2009).
